The source of these data is PMC7065716 (International Journal of Nanomedicine, 2020).

“And” between values parts separate entries of the source, which are not always exact repeats. Identical values can stand only once. Counter-ions that a name gives are not always drawn.

Data set [1] concerns anti-cyclic citrullinated peptide antibody (anti-CCP). The experiment in a line: CFA-induced RA in rats: serum anti-CCP. The data set is classed as in vivo, female Wister albino rats. The conditions noted are these: treated day 13-27, serum day 28. The gist of the method:
(§1)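 Arthritis induced as three 0.4 mL subcutaneous plantar CFA injections (days 1, 4, 7); treatments given days 13–27 as topical gel 1 g/day on 4 cm2 shaved dorsum or oral 10 mg/kg/day. Eight rats per group. Day 28, 24 h after last dose, retro-orbital blood under diethyl ether; serum separated at 3000 rpm for 30 min, stored −20°C, assayed by ELISA kit. One-way ANOVA with Tukey test.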

For data set [2], the system named is CFA-induced RA in rats. As to the kind of experiment: CFA-induced RA in rats: radiographic analysis. The class given is in vivo, female Wister albino rats. As to conditions: day 28.
The nature of a further data set: In vitro DH release. The class given is physicochemical. The conditions noted are these: dialysis bag, pH 5.5, 37 °C. In a few lines:
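Formulation or free drug solution (3 mg drug equivalent) held in a cellophane dialysis bag (MWCO 12,000) wrapped on a cylinder. Bag placed in 30 mL PBS, pH 5.5, at 37 ± 0.5 °C, stirred 50 rpm. 3 mL sampled at 1, 2, 3, 5, 6, 7 and 8 h and replaced. UV read at 292 nm. Run in triplicate, mean ± SD, cumulative % released.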

A further data set can be described thus: Ex vivo skin permeation. The data set is classed as in vitro ADME, rat. The gist of the method:
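Franz cell, 5.0 cm2 permeation area, 100 mL distilled-water receiver. Shaved rat skin mounted stratum corneum up. Donor: vesicle formulation equivalent to 3 mg drug, or drug solution as control. Run at 37 ± 2 °C, 100 rpm, 24 h, sampling at 1–24 h with medium replaced. UV read at 292. Lag time from x-intercept of the linear portion of the cumulative µg/cm2-versus-time plot; Jss (µg/cm2/h) and Kp (cm/h) calculated.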

Data set [3] in a line: Pharmacokinetic analysis in rats. The class given is in vivo. The conditions noted are these: Wister albino, rat, plasma, 10 mg/kg. The gist of the method: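 Rats (200–250 g, six per group) fasted 10 h, then dosed 10 mg/kg by oral gavage or as 1 g gel on 4 cm2 shaved dorsum. Retro-orbital blood (0.5 mL, heparinized) taken 0.25–24 h; plasma stored −20°C. Plasma spiked with internal standard, extracted with tert-butyl methyl ether, reconstituted in acetonitrile:0.1% formic acid (80:20), analysed by LC-MS/MS on C18. Non-compartmental analysis; AUC by trapezoidal rule.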

Data set [4] relates to cartilage oligomeric matrix protein (COMP). As to the kind of experiment: CFA-induced RA in rats: serum COMP. The data set is classed as in vivo, female Wister albino rats. The conditions noted are these: treated day 13-27, serum day 28. In a few lines: as §1
Another data set has as its system IL-6. The experiment in a line: CFA-induced RA in rats: serum IL-6. The class given is in vivo, female Wister albino rats. As to conditions: treated day 13-27, serum day 28, listed as oral DH. The gist of the method: as §1
The subject of data set [5] is CFA-induced RA in rats. The experiment in a line: CFA-induced RA in rats: histopathology of knee joints, spleen and liver. The data set is classed as in vivo, female Wister albino rats. The conditions noted are these: H&E. In a few lines:
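CFA (0.4 mL) injected subcutaneously into hind-limb plantar surface on days 1, 4 and 7 in female rats, 180–200 g, 8 per group. From day 13 to 27: topical gel 1 g/day on 4 cm2 shaved dorsum, oral 10 mg/kg/day, or reference oral drug 0.1 mg/kg/day. On day 28, under pentobarbitone 50 mg/kg i.p., three knee joints per group plus spleen and liver fixed in 10% formalin saline for 24 h, H&E-stained and read by pathologist.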

For data set [6] the following is noted: cited from earlier work.

With `CN(Cc1cnc2nc(N)nc(N)c2n1)c1ccc(C(=O)N[C@@H](CCC(=O)O)C(=O)O)cc1` [MTX, methotrexate], the “Anti-CCP (serum)” value in data set [1] is 4.00 ± 0.03^a, b, c ng/mL. Besides, the radiographic findings entry in the data set with CFA-induced RA in rats [2] is “almost normal soft tissue with disappearance of inflammatory signs”.
On to `CN(C)[C@@H](CCOc1cccc2ccccc12)c1ccccc1` [DH, Dapoxetine hydrochloride], for which the “DH released in the first 3 h” value in “In vitro DH release” is “approximately 95%”. Besides, in the data set “Ex vivo skin permeation” (rat), the Papp is 0.944 ×10⁻⁶ cm/s. In addition, the “Lag Time” value in the data set “Ex vivo skin permeation” (rat skin, Franz cell) is reported as 91.10 ± 20.67 min. Moreover, the “Y5: Q24, cumulative amount permeated/unit area in 24 h” value in the data set “Ex vivo skin permeation” (rat skin, Franz cell, 37 °C, 24 h) is listed as 135.6±17.0 µg/cm2. Also, the “Jss (drug flux, steady state)” value in “Ex vivo skin permeation” (rat skin, Franz cell, listed as DH solution) was 5.6±0.7 µg/cm2.h and 5.65± 0.71 µg/cm2.h. In data set [3] (oral), this compound gave an AUC(0-inf) of 734 ng·h/mL and a Cmax of 198 ng/mL. In [3] (po), this compound came in with an AUC(0-inf) of 734 ± 51.1 ng·h/mL, an AUC(0-t) of 701 ± 25.8 ng·h/mL, a Cmax of 198 ± 16.4 ng/mL and an MRT of 5.74 ± 1.56 h. Moreover, in [3] (po), the Tmax worked out at 1.5 ± 0.06 h and the half-life was 5.46 ± 2.87 h. Besides, the “Anti-CCP (serum)” value in data set [1] is reported as 4.64 ± 0.15^a, b, c, d, e ng/mL. For the same compound, in data set [4], the “COMP (serum)” value is on record as 70.30 ± 5.73^a, b, c, d, e pg/mL. In addition, the “IL-6 (serum)” value in the data set with IL-6 is recorded as “no significant effect”. Besides, the radiographic findings entry in the data set with CFA-induced RA in rats [2] is “significant and comparable inhibition of soft tissues swelling”. Besides, in the data set on CFA-induced RA in rats [5], the knee joint histopathology entry is reported as “rough cerrated articular surface”, the liver histopathology entry is reported as “marked congestion of central veins” and the spleen histopathology entry is reported as “marked activation in the macrophage in the white pulb”. Moreover, the elimination half-life in data set [6] is reported as 1.31 h.
